Our source for the BP values is ChEMBL document CHEMBL1132342, “Novel hypotensive agents from Verbesina caracasana. 6. Synthesis and pharmacology of caracasandiamide” (1999).

Assay [1] deals with Rattus norvegicus. The experiment in a line: Change in systolic blood pressure after iv administration of 1600 ug/Kg compound (treatment with reserpine(5 mg/kg/day for 2 days, ip)in anesthetized rats. It counts as functional, Artery. The procedure, abridged:
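Urethane-anesthetized male Wistar rats, 6 per group, received iv doses of 200-1600 µg/kg (ratio 2.0) given alone or under a pretreatment. Pretreatments were continuous iv papaverine infusion (1 mg/kg/min), reserpine 5 mg/kg/day ip for 2 days, or hexamethonium 5 mg/kg iv. Peak changes in femoral arterial BP and HR were recorded; values are mean ± SE.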

In assay [2] the test system is Rattus norvegicus. The experiment in a line: Change in diastolic blood pressure after iv administration of 4.12 uM/kg in anesthetized rats. Type of assay: functional, Artery.

As for `COc1ccc(C2C(c3ccc(OC)c(OC)c3)[C@H](C(=O)NCCCC/N=C(\N)NCC=C(C)C)[C@@H]2C(=O)NCCCC/N=C(\N)NCC=C(C)C)cc1OC` (some centres not stated) [CARACASANDIAMIDE], the figures for the BP with Rattus norvegicus [1] and in the assay with Rattus norvegicus [2] were -16 mmHg and -47 mmHg, respectively.
